From ChEMBL document CHEMBL3612019, “Revisiting 1,3,4-Oxadiazol-2-ones: Utilization in the Development of ABHD6 Inhibitors” (Bioorg Med Chem, 2015) come the findings set out here.

Each structure is given as a SMILES string. Activity calls are given as the source filed them. No cut-off for these calls is given here.

For assay [1], the target named is T1, Monoacylglycerol lipase ABHD6 (Mus musculus) (UniProt Q8R2Y0).
T1 sequence (whole entry): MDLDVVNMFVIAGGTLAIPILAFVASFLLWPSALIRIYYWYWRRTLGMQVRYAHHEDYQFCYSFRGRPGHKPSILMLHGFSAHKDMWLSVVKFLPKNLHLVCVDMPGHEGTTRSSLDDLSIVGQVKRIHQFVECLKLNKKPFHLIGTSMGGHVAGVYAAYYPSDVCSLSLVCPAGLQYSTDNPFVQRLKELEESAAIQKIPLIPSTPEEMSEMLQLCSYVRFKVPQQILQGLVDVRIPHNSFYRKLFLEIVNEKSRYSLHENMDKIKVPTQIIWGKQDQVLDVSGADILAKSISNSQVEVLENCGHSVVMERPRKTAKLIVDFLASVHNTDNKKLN
The experiment in a line: Inhibition of ABHD6 in mouse whole brain membranes at 1 uM incubated for 1 hr by TAMRA-FP probe based competitive activity-based protein profiling assay. The format is cell membranes. The settings on record: Membrane. The gist of the method:
(§1)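 Competitive ABPP on mouse brain membranes (100 µg) treated 1 h with DMSO or inhibitor. TAMRA-FP labelling then ran 1 h at RT (final probe 2 µM). Reaction was quenched with gel loading buffer and proteins resolved by 10% SDS–PAGE for fluorescent band read-out. WWL70 located the ABHD6 band. Gels are representative of two experiments.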

Assay [2] has as its target T2, Fatty-acid amide hydrolase 1 (Mus musculus) (UniProt O08914).
T2 sequence (whole entry): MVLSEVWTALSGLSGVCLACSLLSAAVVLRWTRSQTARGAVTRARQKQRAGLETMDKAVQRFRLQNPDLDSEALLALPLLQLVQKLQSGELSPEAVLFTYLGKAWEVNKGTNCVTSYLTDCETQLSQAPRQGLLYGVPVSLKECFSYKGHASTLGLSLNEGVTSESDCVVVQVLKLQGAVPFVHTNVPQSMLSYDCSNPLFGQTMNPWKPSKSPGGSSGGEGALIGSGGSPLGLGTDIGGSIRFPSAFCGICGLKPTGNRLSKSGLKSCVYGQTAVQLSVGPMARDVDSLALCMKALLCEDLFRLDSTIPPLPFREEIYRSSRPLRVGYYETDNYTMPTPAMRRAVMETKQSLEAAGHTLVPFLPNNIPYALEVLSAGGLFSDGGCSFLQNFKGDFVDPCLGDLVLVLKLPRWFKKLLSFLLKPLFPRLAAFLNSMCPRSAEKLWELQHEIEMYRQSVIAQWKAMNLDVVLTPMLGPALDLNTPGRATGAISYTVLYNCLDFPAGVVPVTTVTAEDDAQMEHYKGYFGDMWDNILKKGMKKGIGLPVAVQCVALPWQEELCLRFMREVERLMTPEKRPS
The experiment in a line: Inhibition of FAAH in mouse whole brain membranes at 10 uM incubated for 1 hr by TAMRA-FP probe based competitive activity-based protein profiling assay. The class given is cell membranes. The settings on record: Membrane. The gist of the method: as §1

For assay [3], the target named is T3, Fatty-acid amide hydrolase 1 (Homo sapiens) (UniProt O00519).
T3 sequence (whole entry): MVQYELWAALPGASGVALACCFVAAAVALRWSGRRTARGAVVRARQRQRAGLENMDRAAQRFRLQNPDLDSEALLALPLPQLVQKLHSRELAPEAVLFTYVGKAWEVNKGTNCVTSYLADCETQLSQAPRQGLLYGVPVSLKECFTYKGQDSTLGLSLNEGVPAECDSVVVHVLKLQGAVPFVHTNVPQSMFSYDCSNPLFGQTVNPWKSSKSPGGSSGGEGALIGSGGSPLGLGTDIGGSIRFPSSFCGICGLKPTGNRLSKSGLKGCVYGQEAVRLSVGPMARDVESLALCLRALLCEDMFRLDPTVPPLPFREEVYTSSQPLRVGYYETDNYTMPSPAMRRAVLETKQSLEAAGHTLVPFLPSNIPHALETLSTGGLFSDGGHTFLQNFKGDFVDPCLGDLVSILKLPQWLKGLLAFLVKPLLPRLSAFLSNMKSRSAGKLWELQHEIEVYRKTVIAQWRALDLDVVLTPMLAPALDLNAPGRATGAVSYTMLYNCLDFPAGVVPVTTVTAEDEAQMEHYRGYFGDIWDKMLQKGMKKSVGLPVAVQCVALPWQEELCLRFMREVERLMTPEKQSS
The experiment in a line: Inhibition of human FAAH expressed in COS7 cell membranes at 20 uM pre-incubated for 10 mins before [3H]-AEA substrate addition by liquid scintillation counting. The settings on record: COS-7.

Assay [4] deals with T4, Monoacylglycerol lipase ABHD6 (Homo sapiens, UniProt Q9BV23).
T4 sequence (Q9BV23 whole entry): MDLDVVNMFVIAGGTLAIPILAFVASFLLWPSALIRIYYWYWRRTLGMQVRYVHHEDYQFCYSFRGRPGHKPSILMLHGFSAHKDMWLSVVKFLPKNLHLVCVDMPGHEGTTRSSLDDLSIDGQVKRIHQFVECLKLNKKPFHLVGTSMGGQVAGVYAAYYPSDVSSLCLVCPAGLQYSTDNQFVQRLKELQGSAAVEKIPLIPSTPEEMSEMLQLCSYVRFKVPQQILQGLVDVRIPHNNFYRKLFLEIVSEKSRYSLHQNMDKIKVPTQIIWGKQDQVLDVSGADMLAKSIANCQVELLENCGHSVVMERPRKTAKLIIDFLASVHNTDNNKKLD
The experiment in a line: Inhibition of human ABHD6 expressed in HEK293 cells at 1 uM pre-incubated for 10 mins before 2-AG substrate addition followed by rapid 40 fold compound dilution measured after 10 mins by HPLC method. The class given is cell-based.

The target in assay [5] is T5, Monoglyceride lipase (Homo sapiens) (UniProt Q99685).
T5 sequence (whole entry): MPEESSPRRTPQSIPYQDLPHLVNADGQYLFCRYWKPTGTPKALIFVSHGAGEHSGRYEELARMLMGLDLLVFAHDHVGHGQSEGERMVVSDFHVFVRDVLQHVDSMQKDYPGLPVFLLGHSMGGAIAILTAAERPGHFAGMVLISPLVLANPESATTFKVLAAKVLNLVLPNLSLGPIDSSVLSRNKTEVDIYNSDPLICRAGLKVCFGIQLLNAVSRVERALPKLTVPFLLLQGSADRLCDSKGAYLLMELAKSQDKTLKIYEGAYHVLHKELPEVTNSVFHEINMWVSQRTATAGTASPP
The experiment in a line: Inhibition of human MAGL expressed in HEK293 cells at 20 uM pre-incubated for 10 mins before 2-AG substrate addition by HPLC method. The format is cell-based. The gist of the method: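 Lysates of hMAGL-overexpressing HEK293 cells in 50 mM Tris–HCl pH 7.4 with 1 mM EDTA. After a 10 min preincubation with inhibitor or DMSO, 2-AG was added (final 50 µM) and incubated 10 min at 37 °C. The reaction was stopped and samples centrifuged. Arachidonic acid formation and 2-AG depletion were measured by HPLC. Replicates as for the FAAH assay.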

For the compound `Nc1cccc(Cn2nc(Oc3ccccc3)oc2=O)c1`, the inhibition result in assay [1] and in assay [2] was “Active” throughout.

`COc1nn(Cc2cccc(N)c2)c(=O)o1`: the values for the inhibition in assay [3] and in assay [5] were 41% and 33%, respectively. Also, the inhibition (usually the relative decrease from the control value, in per cent) in assay [2] was “inactive”. In assay [4], the IC50 (usually the concentration that inhibits the measured activity by half) was 4.07 µM.
